The text below walks through data of ChEMBL document CHEMBL4330076, “Quinazolin-2,4-dione-Based Hydroxamic Acids as Selective Histone Deacetylase-6 Inhibitors for Treatment of Non-Small Cell Lung Cancer” (J Med Chem, 2019).

Data set [1] is described as follows: AUC (0 to 24 hrs) in C57BL/6 mouse lung at 40 mg/kg, po administered via gavage by LC-MS/MS analysis. It is filed as ADME, organism-based. Further details: time < 24 hr, dose 40 mg/kg, route oral. The following applies: in vivo.
The target of data set [2] is T1, Protein deacetylase HDAC6 (Homo sapiens, UniProt Q9UBN7).
T1 sequence (Q9UBN7 whole entry): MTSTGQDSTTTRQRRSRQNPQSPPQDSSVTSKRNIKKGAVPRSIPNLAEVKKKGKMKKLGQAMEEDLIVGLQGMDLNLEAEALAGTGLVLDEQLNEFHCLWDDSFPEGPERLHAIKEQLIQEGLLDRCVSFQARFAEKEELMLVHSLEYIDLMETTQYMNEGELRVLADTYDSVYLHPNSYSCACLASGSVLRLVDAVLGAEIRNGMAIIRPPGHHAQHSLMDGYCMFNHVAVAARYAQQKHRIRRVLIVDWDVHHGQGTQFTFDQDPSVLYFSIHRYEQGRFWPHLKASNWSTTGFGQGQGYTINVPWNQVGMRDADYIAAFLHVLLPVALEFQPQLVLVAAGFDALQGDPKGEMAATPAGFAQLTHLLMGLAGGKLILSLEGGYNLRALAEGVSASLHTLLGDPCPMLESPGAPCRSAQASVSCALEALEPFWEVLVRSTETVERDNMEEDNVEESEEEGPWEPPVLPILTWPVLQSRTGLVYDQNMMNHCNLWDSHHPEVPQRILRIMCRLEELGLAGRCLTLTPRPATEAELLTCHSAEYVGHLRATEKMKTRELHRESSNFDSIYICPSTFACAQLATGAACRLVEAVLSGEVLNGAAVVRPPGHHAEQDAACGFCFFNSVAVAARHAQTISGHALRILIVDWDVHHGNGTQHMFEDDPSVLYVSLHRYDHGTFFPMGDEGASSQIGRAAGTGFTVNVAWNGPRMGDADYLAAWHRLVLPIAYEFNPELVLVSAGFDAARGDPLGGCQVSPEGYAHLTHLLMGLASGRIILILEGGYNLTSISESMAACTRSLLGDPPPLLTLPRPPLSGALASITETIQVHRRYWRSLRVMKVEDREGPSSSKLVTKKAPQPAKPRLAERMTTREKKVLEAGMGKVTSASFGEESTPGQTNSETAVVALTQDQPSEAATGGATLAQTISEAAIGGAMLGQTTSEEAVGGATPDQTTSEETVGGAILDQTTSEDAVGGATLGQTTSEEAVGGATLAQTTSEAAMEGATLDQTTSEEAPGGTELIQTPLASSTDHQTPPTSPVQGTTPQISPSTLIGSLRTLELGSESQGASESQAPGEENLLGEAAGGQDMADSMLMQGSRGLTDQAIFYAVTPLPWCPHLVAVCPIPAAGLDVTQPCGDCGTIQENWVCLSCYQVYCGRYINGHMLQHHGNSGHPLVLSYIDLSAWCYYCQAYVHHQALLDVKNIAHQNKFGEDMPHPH
The experiment in a line: Competitive inhibition of human full-length recombinant HDAC6 expressed in baculovirus infected Sf9 insect cells using Boc-Lys (Ac)-AMC as substrate preincubated for 10 mins followed by substrate addition and measured after 30 mins by fluorescence assay.

Data set [3] in a line: AUC (0 to 24 hrs) in C57BL/6 mouse liver at 40 mg/kg, po administered via gavage by LC-MS/MS analysis. The format is ADME, organism-based. Further details: dose 40 mg/kg, time < 24 hr, route oral. The following applies: in vivo.
In data set [4] the test system is A549. The experiment in a line: Cytotoxicity against human A549 cells after 72 hrs by MTT assay. It is filed as functional, cell-based. Conditions: A549, 72 h. An outline of the steps:
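Human A549 lung cancer cells exposed to serial dilutions of inhibitor at 37 °C for 72 h. Cytotoxicity expressed as IC50.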

Data set [5] deals with Lewis lung carcinoma cell line. The experiment in a line: Cytotoxicity against mouse LL/2 cells at 4 uM after 72 hrs in presence of paclitaxel by MTT assay relative to control. The format is functional. An outline of the steps:
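Mouse LL/2 cells treated with inhibitor alone or combined with paclitaxel for 3 days. Viability measured by MTT assay relative to untreated control.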
For orientation: Tetrazolium dyes change colour on reduction, which living cells bring about.

Data set [6] relates to A549. Kind of data set: Induction of apoptosis in human A549 cells assessed as viable cells at 4 uM after 24 hrs by Annexin V/propidium iodide staining-based flow cytometric analysis (reference value: 96.2%). The format is functional. In general terms: In flow cytometry, cells or beads pass a laser one at a time.
Data set [7] concerns Lewis lung carcinoma cell line. The experiment in a line: Cytotoxicity against mouse LL/2 cells after 72 hrs by MTT assay. It is filed as functional, cell-based.
Data set [8] deals with Lewis lung carcinoma cell line. Kind of data set: Induction of apoptosis in mouse LL/2 cells assessed as necrotic cells at 4 uM after 24 hrs by Annexin V/propidium iodide staining-based flow cytometric analysis (reference value: 7.3%). The format is functional.
The test system of data set [9] is A549. The experiment in a line: Induction of apoptosis in human A549 cells assessed as late apoptotic cells at 4 uM after 24 hrs by Annexin V/propidium iodide staining-based flow cytometric analysis (reference value: 1.6%). The format is functional.
A short description of data set [10]: Drug uptake in C57BL/6 mouse plasma at 40 mg/kg, po administered via gavage co-administered with paclitaxel at 10 mg/kg, ip by LC-MS/MS analysis. It is filed as ADME, organism-based. Conditions: in vivo.
Data set [11] concerns the target T2, Histone deacetylase 8 (Homo sapiens, UniProt Q9BY41).
T2 sequence (Q9BY41 whole entry): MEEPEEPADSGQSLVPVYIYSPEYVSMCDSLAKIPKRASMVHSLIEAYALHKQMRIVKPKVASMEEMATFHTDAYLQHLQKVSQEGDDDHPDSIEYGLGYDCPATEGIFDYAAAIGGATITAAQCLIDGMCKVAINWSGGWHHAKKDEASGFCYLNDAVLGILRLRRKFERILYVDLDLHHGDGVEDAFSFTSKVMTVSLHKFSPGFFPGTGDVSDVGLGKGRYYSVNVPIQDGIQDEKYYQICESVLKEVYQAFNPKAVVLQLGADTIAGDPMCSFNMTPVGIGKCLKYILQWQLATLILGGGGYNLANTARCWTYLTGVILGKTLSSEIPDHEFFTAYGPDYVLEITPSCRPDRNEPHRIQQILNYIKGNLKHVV
Kind of data set: Inhibition of human full-length recombinant HDAC8 expressed in baculovirus infected Sf9 insect cells using fluorogenic peptide RHKAcKAc as substrate after 2 hrs.

Data set [12] can be described thus: AUC (0 to 24 hrs) in C57BL/6 mouse kidney at 40 mg/kg, po administered via gavage by LC-MS/MS analysis. The format is ADME, organism-based. Further details: time < 24 hr, dose 40 mg/kg, route oral. The following applies: in vivo.
The nature of data set [13]: Drug uptake in C57BL/6 mouse liver at 40 mg/kg, po administered via gavage co-administered with paclitaxel at 10 mg/kg, ip by LC-MS/MS analysis. It is filed as ADME, organism-based. The following applies: in vivo.
The subject of data set [14] is Lewis lung carcinoma cell line. Kind of data set: Antitumor activity against mouse LL/2 cells implanted in C57BL/6 mouse assessed as tumor growth inhibition at 20 mg/kg, po qd administered for 21 consecutive days co-administered with paclitaxel at 10 mg/kg, ip qd administered for 5 days relative to control. It is filed as functional.
The test system of data set [15] is Lewis lung carcinoma cell line. The experiment in a line: Induction of apoptosis in mouse LL/2 cells assessed as early apoptotic cells at 4 uM after 24 hrs by Annexin V/propidium iodide staining-based flow cytometric analysis (reference value: 1.8%). The format is functional.
The nature of data set [16]: Drug metabolism in C57BL/6 mouse lung assessed as hydrolysis metabolite formation at 40 mg/kg, po administered via gavage by LC-MS/MS analysis. It is filed as ADME, organism-based. Conditions: in vivo.
A short description of data set [17]: Drug metabolism in C57BL/6 mouse liver assessed as hydroxylated metabolite formation at 40 mg/kg, po administered via gavage by LC-MS/MS analysis. The format is ADME, organism-based. Conditions: in vivo.
Data set [18] deals with A549. The experiment in a line: Induction of apoptosis in human A549 cells assessed as viable cells at 4 uM after 24 hrs in presence of paclitaxel by Annexin V/propidium iodide staining-based flow cytometric analysis (reference value: 96.2%). It is filed as functional.

Usually Ki stands for a measure of affinity in units of concentration, obtained from inhibition or displacement. For orientation: IC50 means the midpoint of a concentration-inhibition curve. By TGI is commonly meant how far tumour growth fell short of that in controls. As to `O=C(NO)c1ccc(Cn2c(=O)n(CCc3ccccc3)c(=O)c3ccccc32)cc1`, the AUC in [1] is 1335 ng·h/g; in [3], 6395 ng·h/g; in data set [12] it was 1903 ng·h/g. Also, in data set [2], the inhibition constant Ki is 0.0016 µM. Besides, the results for the concentration for half-maximal inhibition (IC50) in data set [4], in [7] and in data set [11] were 7.87 µM, 7.87 µM and 0.309 µM, respectively. For the same compound, the Activity in [5] is 80 - 90%; in [6], 97.4%; in data set [8], 2.3%; in [9] it was 0.7%; in data set [15] it was 1.5%; in data set [18], 92.7%. Also, the Cp in data set [10] is 160 ng/mL. The Drug uptake in data set [13] amounted to 719 ng/g. Besides, the inhibition of tumour growth (TGI) in data set [14] stood at 67.5%. The Drug metabolism entry is recorded as “Metabolite_Detected” in data set [16] and “Metabolite_Notdetected” in data set [17].
